Results of several laboratories.
Each line is one published result; the experiments were not run side by side.
Cell line: NCI-H1975
Observed: cell growth or viability

| Compound | method | concentration | time | endpoint | value |
| --- | --- | --- | --- | --- | --- |
| COc1cccc(NC(=O)Nc2nc3cc(-c4ccc5ncn(CCN(C)C)c(=O)c5c4)ccc3s2)c1 | MTT | – | 72 h | IC50 | > 20 µM |
| CCCn1cnc2ccc(-c3ccc(NC(=O)CC4CC4)nc3)cc2c1=O | CCK-8 | – | 72 h | IC50 | 3.48 µM |
| COc1ccc2/c(=N/c3ccccc3NC(=O)[C@H](C)N)cc(-c3ccc4c(c3)OCCO4)oc2c1 | CCK-8 | 1 µM | – | inhibition | 5.17% |
| CCCn1cnc2ccc(-c3ccc(NC(=O)c4ccccc4)nc3)cc2c1=O | CCK-8 | – | 72 h | IC50 | 0.095 µM |
| N[C@@H](CO)C(=O)Nc1ccccc1/N=c1\cc(-c2ccc3c(c2)OCO3)oc2ccccc12 | CCK-8 | 1 µM | – | inhibition | -1.95% |
| C#Cc1cccc(Nc2ncnc3cc(OCCOC)c(OCCOC)cc23)c1 | MTT | – | 72 h | IC50 | 5.72 µM |
| Cc1ccc(NC(=O)Nc2nc3cc(-c4ccc5ncn(Cc6ccccc6)c(=O)c5c4)ccc3s2)cc1 | MTT | – | 72 h | IC50 | > 20 µM |
| CC(C)(C)[C@H](N)C(=O)Nc1ccccc1/N=c1\cc(-c2ccc3c(c2)OCCO3)oc2cc(F)ccc12 | CCK-8 | 1 µM | – | inhibition | -7.44% |
| CCCCC(=O)Nc1ccc(-c2ccc3ncn(CC4CCC4)c(=O)c3c2)cn1 | CCK-8 | – | 72 h | IC50 | 1.4 µM |
| COc1ccc(NC(=O)Nc2nc3cc(-c4ccc5ncn(CCN(C)C)c(=O)c5c4)ccc3s2)cc1 | MTT | – | 72 h | IC50 | > 20 µM |
